Laboratory results reported in PubChem BioAssay AID623895 (Broad Institute, 2012).
Active and inactive are the calls of the source.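 How the source made its calls: active means compounds with an ATP-loss curve whose half-maximal dose stays within twice the top dose, in every run; inconclusive means mixed run calls, weak flat effects or poor fits; inactive means the rest, including opposite-direction effects.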

Test: cytotoxicity in ldlA[mSR-BI] CHO cells, dose response, cytotoxicity control for SR-BI HDL uptake inhibitor project, cell-based, 24 h, ATP luminescence, dry powder, set 6 (AID 623895)
Settings: ldlA[mSR-BI] CHO cells viability, ATP luminescence, 24 h; at 35 µM (top of the series)
Outline: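 Material: ldlA[mSR-BI] cells; Input: 4,000 cells per well; Measured by: cell Titer Glo luminescence reporting cellular ATP; Schedule: 24 h at 37 °C, read after 10 min; Dosing: Eight-point compound dose series.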

Row | Structure (SMILES) | activity change, negative = cytotoxicity
1 | C[C@@H]1CN([C@H](C)CO)C(=O)c2cc(NC(=O)Cc3cn(C)c4ccccc34)ccc2O[C@H]1CN(C)C | 6.87% (inactive)
2 | COc1cc(OC)cc(C(=O)Nc2nc(-c3ccc4c(c3)CCN4C(=O)CN3CCOCC3)cs2)c1 | 3.74% (inactive)
3 | C[C@H](CO)N1C[C@H](C)[C@H](CN(C)S(=O)(=O)c2ccc(Cl)cc2)Oc2ccc(NC(=O)Cc3cn(C)c4ccccc34)cc2C1=O | -19.8% (inactive)
4 | C[C@@H]1CN([C@@H](C)CO)C(=O)Cc2cc(N(C)C)ccc2O[C@@H]1CN(C)Cc1ccc(C(=O)O)cc1 | 4.97% (inactive)
5 | C[C@@H]1CN([C@H](C)CO)C(=O)c2cc(NC(=O)CCCCCC(=O)Nc3ccccc3N)ccc2O[C@H]1CN(C)S(=O)(=O)c1ccc(Cl)cc1 | -0.144% (inactive)
6 | CC(C)CN(C(=O)COC(=O)C12CC3CC(CC(O)(C3)C1)C2)C1CCS(=O)(=O)C1 (configuration not stated) | -14.1% (inactive)
7 | CC(C)NC(=O)Nc1cccc2c1O[C@@H](CN(C)Cc1ccc(C(F)(F)F)cc1)[C@@H](C)CN([C@@H](C)CO)C2=O | -11.3% (inactive)
8 | C[C@@H]1CN([C@H](C)CO)C(=O)c2cc(NC(=O)Cc3cn(C)c4ccccc34)ccc2O[C@H]1CN(C)C(=O)Nc1cccc2ccccc12 | -4.64% (inactive)
9 | C[C@@H]1CN([C@@H](C)CO)C(=O)Cc2cc(NS(C)(=O)=O)ccc2O[C@@H]1CN(C)Cc1ccc(C(F)(F)F)cc1 | -12.8% (inactive)
10 | Cc1ccc(S(=O)(=O)N(C)C[C@@H]2Oc3ccc(NC(=O)Cc4cn(C)c5ccccc45)cc3C(=O)N([C@H](C)CO)C[C@H]2C)cc1 | -12.8% (inactive)
11 | COCC(=O)N1CCc2cc(-c3csc(NC(=O)c4cc(OC)cc(OC)c4)n3)ccc21 | 3.3% (inactive)
12 | C[C@H]1CN([C@@H](C)CO)C(=O)c2cc(NC(=O)Cc3cn(C)c4ccccc34)ccc2O[C@H]1CN(C)S(=O)(=O)c1ccc(Cl)cc1 | -23.6% (inactive)
13 | C[C@@H]1CN([C@H](C)CN)C(=O)c2cc(NC(=O)Cc3cn(C)c4ccccc34)ccc2O[C@H]1CN(C)S(=O)(=O)c1ccc(Cl)cc1 | -0.334% (inactive)
14 | COc1ccc(S(=O)(=O)N(C)C[C@@H]2Oc3ccc(NC(=O)Cc4cn(C)c5ccccc45)cc3C(=O)N([C@H](C)CO)C[C@H]2C)cc1 | -20.3% (inactive)
15 | C[C@@H]1CN([C@H](C)CO)C(=O)c2cc(NS(=O)(=O)c3cccs3)ccc2O[C@H]1CN(C)S(=O)(=O)c1ccc(Cl)cc1 | 1.79% (inactive)
16 | C[C@@H]1CN([C@H](C)CO)C(=O)c2cc(NC(=O)Cc3cn(C)c4ccccc34)ccc2O[C@H]1CN(C)Cc1ccc(-c2ccccc2)cc1 | -34.9% (inactive)
17 | Cc1noc(C)c1S(=O)(=O)Nc1ccc2c(c1)C(=O)N([C@H](C)CO)C[C@@H](C)[C@H](CN(C)S(=O)(=O)c1ccc(Cl)cc1)O2 | -15.6% (inactive)
18 | COc1ccc2c(c1)CC(C1(O)C(=O)N(C)c3ccccc31)C2=O (configuration not stated) | -9.47% (inactive)
19 | COc1ccc(-c2nnn(CC(=O)N(C3CCCCC3)C(C)C(=O)NC3CCCCC3)n2)cc1OC (configuration not stated) | -9.26% (inactive)

Row | Structure (SMILES) | activity change, negative = cytotoxicity
20 | C[C@@H]1CN([C@H](C)CO)C(=O)c2cc(NC(=O)Nc3ccc(F)cc3)ccc2O[C@H]1CN(C)S(=O)(=O)c1ccc(Cl)cc1 | -20.6% (inactive)
21 | C[C@H](CO)N1C[C@H](C)[C@H](CN(C)CC2CCCCC2)Oc2c(NS(=O)(=O)c3cn(C)cn3)cccc2C1=O | 5.52% (inactive)
22 | CO[C@H]1CN(C)C(=O)c2ccc(NC(=O)C3CCCC3)cc2OC[C@@H](C)N(C(=O)CC2CC2)C[C@@H]1C | -11.9% (inactive)
23 | C[C@@H]1CN([C@H](C)CO[Si](C)(C)C(C)(C)C)C(=O)c2cc(NC(=O)C3CCCCC3)ccc2O[C@H]1CN(C)C(=O)c1ccc(Cl)cc1 | -16.8% (inactive)
24 | C[C@@H]1CN([C@H](C)CO)C(=O)c2cc(NC(=O)Nc3ccc(C(F)(F)F)cc3)ccc2O[C@H]1CN(C)S(=O)(=O)c1ccc(Cl)cc1 | -31.8% (inactive)
25 | CCCNC(=O)N(C)C[C@@H]1Oc2cc(-c3cncnc3)ccc2S(=O)(=O)N([C@@H](C)CO)C[C@@H]1C | -5.43% (inactive)
26 | COc1ccc(NC(=O)Nc2ccc3c(c2)C(=O)N([C@H](C)CO)C[C@@H](C)[C@H](CN(C)S(=O)(=O)c2ccc(Cl)cc2)O3)cc1 | -15.6% (inactive)
27 | C[C@@H]1CN([C@H](C)CO)C(=O)c2cc(NC(=O)Cc3cn(C)c4ccccc34)ccc2O[C@H]1CN(C)C(=O)Nc1ccc(C(F)(F)F)cc1 | -31.9% (inactive)
28 | O=C(C[C@@H]1CC[C@@H](NC(=O)CC2CC2)[C@H](CO)O1)NCc1ccc(Cl)cc1 | -2.93% (inactive)
29 | CC(=O)Nc1ccc(Cl)c(C(=O)Nc2ccc(N3CCN(C(=O)OC(C)(C)C)CC3)cc2)c1 | -29.2% (inactive)
30 | C[C@@H]1CN([C@H](C)CO)C(=O)c2cc(NC(=O)Cc3cn(C)c4ccccc34)ccc2O[C@H]1CN(C)Cc1ccc(C(=O)Nc2ccccc2N)cc1 | -12.9% (inactive)
31 | C[C@@H]1CN([C@H](C)CO)C(=O)c2cc(NC(=O)Cc3cn(C)c4ccccc34)ccc2O[C@H]1CN(C)S(=O)(=O)c1ccc(Cl)cc1 | -19.8% (inactive)
32 | C[C@@H]1CN([C@@H](C)CO)C(=O)c2cc(NC(=O)Cc3cn(C)c4ccccc34)ccc2O[C@H]1CN(C)S(=O)(=O)c1ccc(Cl)cc1 | -25.3% (inactive)
33 | C[C@@H]1CN([C@H](C)CO)C(=O)c2cc(NC(=O)Cc3cn(C)c4ccccc34)ccc2O[C@H]1CN(C)Cc1ccc(C(=O)O)cc1 | -1% (inactive)
34 | Cc1noc(C)c1S(=O)(=O)N(C)C[C@H]1Oc2c(NC(=O)c3nc4ccccc4s3)cccc2C(=O)N([C@H](C)CO)C[C@H]1C | -8.36% (inactive)
35 | C[C@@H]1CN([C@H](C)CO)C(=O)c2cc(NC(=O)Cn3cnnn3)ccc2O[C@H]1CN(C)S(=O)(=O)c1ccc(Cl)cc1 | 10.5% (inactive)
36 | C[C@@H]1CN([C@H](C)CO)C(=O)c2cc(NC(=O)C3CCCCC3)ccc2O[C@H]1CN(C)S(=O)(=O)c1ccccc1Cl | -18.6% (inactive)
37 | C[C@H](CO)N1C[C@H](C)[C@@H](CN(C)S(=O)(=O)c2ccc(Cl)cc2)Oc2ccc(NC(=O)Cc3cn(C)c4ccccc34)cc2C1=O | -25.3% (inactive)
38 | C[C@@H]1CN([C@H](C)CO)C(=O)c2cc(NS(=O)(=O)c3cn(C)cn3)ccc2O[C@H]1CN(C)S(=O)(=O)c1ccc(Cl)cc1 | 1.24% (inactive)

Row | Structure (SMILES) | activity change, negative = cytotoxicity
39 | C[C@@H]1CN([C@H](C)CO)C(=O)c2cc(NC(=O)C3CC3)ccc2O[C@H]1CN(C)S(=O)(=O)c1ccc(Cl)cc1 | -13% (inactive)
40 | C[C@@H]1CN([C@H](C)CO)C(=O)c2cc(NC(=O)Cc3cn(C)c4ccccc34)ccc2O[C@H]1CN(C)C(=O)Nc1ccc(F)cc1 | -16.3% (inactive)
41 | O=C1C2C3C=CC(C3)C2C(=O)N1c1cccc(N2C(=O)C3C4C=CC(C4)C3C2=O)n1 (configuration not stated) | -8.55% (inactive)
42 | C[C@@H]1CN([C@H](C)CO)C(=O)c2cc(NC(=O)Cc3cn(C)c4ccccc34)ccc2O[C@H]1CN(C)S(=O)(=O)c1ccccc1 | -5.11% (inactive)
43 | Cc1ccc(OCc2cc(C(=O)N3CCCC(O)C3)no2)cn1 (configuration not stated) | -19.7% (inactive)
44 | CO[C@@H]1CN(C)C(=O)c2ccc(NC(=O)C3CC3)cc2OC[C@@H](C)N(Cc2ccncc2)C[C@H]1C | -2.35% (inactive)
45 | C[C@@H]1CN([C@@H](C)CO)C(=O)Cc2cc(NC(=O)CCCN(C)C)ccc2O[C@H]1CN(C)Cc1ccncc1 | 0.314% (inactive)
46 | C[C@@H]1CN([C@H](C)CO)C(=O)c2cc(NC(=O)CCN3CCOCC3)ccc2O[C@H]1CN(C)S(=O)(=O)c1ccc(Cl)cc1 | 19.5% (inactive)
47 | C[C@@H]1CN([C@H](C)CO)C(=O)c2cc(NC(=O)Cc3cn(C)c4ccccc34)ccc2O[C@H]1CN(C)CC1CCCCC1 | -22.1% (inactive)
48 | COc1ccc(CN(C)C[C@@H]2Oc3ccc(NC(=O)CCCN(C)C)cc3C(=O)N([C@H](C)CO)C[C@H]2C)cc1 | 12.2% (inactive)
49 | C[C@@H]1CN([C@H](C)CO)C(=O)c2cc(NC(=O)Cc3cn(C)c4ccccc34)ccc2O[C@@H]1CN(C)S(=O)(=O)c1ccc(Cl)cc1 | -21.3% (inactive)
50 | Cc1ccccc1-c1ccc2c(c1)O[C@@H](CN(C)C(=O)Nc1ccc(F)cc1)[C@H](C)CN([C@@H](C)CO)S2(=O)=O | -23.7% (inactive)
51 | COc1ccc(NC(=O)N(C)C[C@@H]2Oc3ccc(NC(=O)Cc4cn(C)c5ccccc45)cc3C(=O)N([C@H](C)CO)C[C@H]2C)cc1 | 13.1% (inactive)
52 | C[C@@H]1CN([C@H](C)CO)C(=O)c2cc(NS(=O)(=O)c3ccc(F)cc3)ccc2O[C@H]1CN(C)S(=O)(=O)c1ccc(Cl)cc1 | -2.92% (inactive)
53 | O=C(O)CC(C(=O)Nc1cccc(C(F)(F)F)c1)C1CCCO1 (configuration not stated) | -9.62% (inactive)
54 | C[C@@H]1CN([C@H](C)CO)C(=O)c2cc(NC(=O)Cc3cn(C)c4ccccc34)ccc2O[C@H]1CN(C)S(=O)(=O)c1cccs1 | -7.16% (inactive)
55 | Cc1noc(C)c1NC(=O)Nc1ccc2c(c1)C(=O)N([C@H](C)CO)C[C@@H](C)[C@H](CN(C)S(=O)(=O)c1ccc(Cl)cc1)O2 | -7.8% (inactive)
56 | C[C@H](CO)N1C[C@H](C)[C@H](CN(C)C)Oc2c(NS(C)(=O)=O)cccc2C1=O | 4.96% (inactive)
57 | COc1ccc(S(=O)(=O)Nc2ccc3c(c2)C(=O)N([C@H](C)CO)C[C@@H](C)[C@H](CN(C)S(=O)(=O)c2ccc(Cl)cc2)O3)cc1 | -22.9% (inactive)
